# GSH bead fluor – compound fluoresces at 488/530 nm on GSH beads | 190,000 compounds, 0.25% hits | GSH beads flow cytometry, compound fluorescence 488/530 nm; active compounds read high | fluorescence (KMESF) at 10 µM; in the data active means fluorescence above about 89;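 further: glutathione beads carrying GST-tagged Bcl family fusion proteins plus one bare bead set; values are compound well signal with DMSO vehicle wells as background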
# Lmaj promast – inhibitors of Leishmania major promastigote growth; Leishmania major promastigotes, resazurin fluorescence viability; inhibition, % at 10 µM; 200,000 compounds, 9% hits; AID 1063;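 further: promastigotes grown with compound for 44 hours at 28 °C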
# PKD1 inh – PKD1 (human) kinase inhibition. Q15139. PKD1 kinase fluorescence polarization assay. inhibition, % (test concentration not listed). 200,000 compounds, 0.056% hits. AID 797
# ABCG2 block – blocks JC-1 efflux by human ABCG2 transporter; inhibition, % at 6.6 µM; AID 1325; Q9UNQ0; 190,000 compounds, 0.1% hits; IgMXP3 cells, flow cytometry;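 active means inhibition above 80%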;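 further: 0% = DMSO and 100% = nicardipine control wells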
#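 System: two drug-resistant human cell lines, ABCG2 and ABCB1; controls: nicardipine high and DMSO low controls; times: 10 min exposure at 25 °C with rotation, no wash; detection: flow cytometry of retained JC-1 fluorescence; read-out basis: percent efflux inhibition, scaled nicardipine 100% to DMSO 0%; doses: one concentration, 6.6 µM final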
# Avidin bead fluor – compound fluoresces at 488/530 nm on avidin beads | fluorescence (KMESF) at 10 µM | compound fluorescence 488/530 nm, flow cytometry; active compounds read high | 220,000 compounds, 0.38% hits; in the data active means fluorescence above about 47
# ABCB1 inh – inhibitors of human ABCB1 transporter, ABCG2 counter-screen; P08183; CCRF-Adr cells, JC-1 efflux, flow cytometry; inhibition, % at 6.6 µM; 190,000 compounds, 0.067% hits; AID 1326; in the data active means inhibition above about 40%;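 further: 0% = vehicle and 100% = reference inhibitor; higher value means more JC-1 retained so stronger ABCB1 efflux block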
# * = called active by the depositor; nt = no result shown. The entries come from a sample that favours hits as a whole. Unless noted, no stated cut-off is given here; in the data, active means inhibition above about 50%; inactive means the rest.
SMILES,GSH bead fluor,Lmaj promast,PKD1 inh,ABCG2 block,Avidin bead fluor,ABCB1 inh
O=C(NNS(=O)(=O)c1ccc(C(F)(F)F)cc1)c1cnn(-c2ccccc2)c1C(F)(F)F,nt,nt,nt,nt,6,nt
CC(=O)N/N=C/C1=CCC2CC1C2(C)C (stereo not given),13,6.7,-7.6,3.8,11,1.0
COc1cccc2cc(C(C)N(CCCN3CCOCC3)C(=O)Nc3ccccc3)oc12 (stereo not given),24,81.7*,-3.0,26.5,35,6.9
COc1ccccc1N1CCN(C(=O)COc2ccc(S(=O)(=O)NC(C)(C)C)cc2)CC1,18,12.4,-2.5,7.1,6,6.0
c1ccc(CN2CCN(CCOCCOc3cccc4ccccc34)CC2)cc1,17,14.0,-5.6,0.8,9,0.6
CSCCC(NS(=O)(=O)c1ccccc1F)C(=O)OCc1ccccc1Cl (stereo not given),11,74.9*,-4.9,20.6,16,2.4
CC1=NN(c2ccc(C)cc2C)C(=O)C1C(c1cccc(O)c1)C1C(=O)N(c2ccc(C)cc2C)N=C1C (stereo not given),8,55.5*,-3.9,-3.6,14,-0.1
O=C1c2cccc(OCC(=O)N3N=C(c4cccs4)CC3c3ccc(F)cc3)c2CCN1Cc1cccnc1 (stereo not given),11,85.1*,-6.2,22.3,8,27.1
Cc1ccc2c(c1)N(C(=O)c1ccco1)C(C)(C)c1ssc(=S)c1-2,8,97.8*,-1.8,1.4,14,0.9
Cn1cnc(S(=O)(=O)Nc2ccccc2C(=O)NCC2CC2)c1,nt,nt,nt,nt,6,nt
Cc1ccc(C(=O)C(c2ccccc2)N2Cc3ccccc3C2=N)cc1 (stereo not given),6,99.0*,1.2,-2.5,2,2.1
COc1ccccc1CN1CCCC(C(=O)N(C)Cc2ccccc2)C1 (stereo not given),18,52.4*,-11.0,-1.7,13,-0.4
CCn1c(=O)c2c(n3c(=S)[nH]nc13)-c1ccccc1CC21CCCCC1,13,4.1,4.4,-0.4,12,-0.3
Nc1ccc(-c2nc3c(Cl)c(N)ccc3[nH]2)cc1,29,-1.5,-5.4,0.3,8,-1.0
CCOC(=O)N1CCN(C(=O)CN(Cc2ccc(Cl)cc2)S(=O)(=O)c2ccc(C)cc2)CC1,42,92.9*,1.4,9.2,nt,5.3
Cc1ccc(NC(=O)c2ccncc2)cc1S(=O)(=O)N(C)C,12,-4.4,-1.8,-0.1,12,-0.1
CC(=O)c1cccc(CN2CCN(Cc3ccccc3)C(CCO)C2)c1 (stereo not given),11,18.3,1.5,1.3,8,1.0
CCOc1cc(Cl)c(NC(=O)CC)cc1OCC,10,-4.0,-4.7,10.3,8,1.0
COc1ccc(Nc2ncccc2C(=O)Nc2ccccc2)cc1,15,27.6,-1.8,6.7,32,0.7
Cn1c(=O)n(C)c2cc([N+](=O)[O-])c(N3CCN(CCO)CC3)cc21,19,1.2,9.0,5.5,7,0.2
Cc1ccc(C(=O)N2CCN(c3ccc(NC(=O)COc4ccccc4C)cc3)CC2)cc1,23,28.9,3.8,7.3,4,1.3
Cc1cc(C)nc(Sc2nc(Nc3ccccc3)nc(Sc3nc(C)cc(C)n3)n2)n1,10,-0.1,-0.7,1.0,3,0.3
O=C(Nc1cccc([N+](=O)[O-])c1)c1ccncc1,15,9.2,3.8,14.6,18,0.9
COc1ccc2[nH]c(C)c(C(=O)CN3CCN(C/C=C/c4ccccc4)CC3)c2c1,38,62.2*,0.9,8.0,14,-0.6
CCCCOc1ccc(N=Cc2cccs2)cc1,6,3.6,2.2,7.9,1,1.3
SMILES,GSH bead fluor,Lmaj promast,PKD1 inh,ABCG2 block,Avidin bead fluor,ABCB1 inh
Cc1ccc(C(=O)c2nc3c(n2O)CCCC3)cc1,57,-1.0,-6.9,4.4,11,1.0
CC(C)(C)c1ccccc1OCCOCCN1CCCCCC1,23,95.5*,0.9,1.9,5,1.3
CC(C)c1ccc(C2C3CSCC=C3C(C#N)=C(N)C2(C#N)C#N)cc1 (stereo not given),10,97.8*,0.1,-1.2,11,0.0
Cc1cnc(NC(=O)c2cc3ccccc3o2)s1,23,-1.7,-5.1,0.4,12,-0.1
O=C(/C=C/Sc1ccccc1)c1ccccc1,11,58.5*,3.0,3.2,30,0.3
COc1cc(S(=O)(=O)Nc2ccc(C)cc2)ccc1NC(=O)c1ccncc1,11,22.7,-6.7,9.7,6,0.7
COc1cccc(OCCCCN2CC(C)OC(C)C2)c1 (stereo not given),34,93.5*,-3.9,-2.0,16,1.3
Cc1ccc(O)c(C(=O)CC(=O)c2cccc(F)c2)c1,24,60.0*,-11.7,11.7,32,0.1
COc1ccc(NCC(=O)Nc2ccc(Cl)cc2C)c(OC)c1,14,99.0*,-3.4,1.5,11,0.6

# Screening results: PubChem, several laboratories
